Laboratory results taken from ChEMBL document CHEMBL4732114, “Design and structural optimization of novel 2H-benzo[h]chromene derivatives that target AcrB and reverse bacterial multidrug resistance” (Eur J Med Chem, 2021).
≈ marks a conversion by molar mass, not a printed value.

Experiments:
[1] = biological target: T1, Multidrug efflux pump subunit AcrB (Escherichia coli (strain K12)) (UniProt P31224); experiment: Inhibition of AcrB in multidrug-resistant Escherichia coli BW25113 assessed as potentiation of erythromycin-induced antibacterial activity by measuring erythromycin MIC at 8 ug/ml by checkerboard titration method (reference value: 64 ug/ml); settings: dose 8.0 µg/ml
T1 sequence (whole entry): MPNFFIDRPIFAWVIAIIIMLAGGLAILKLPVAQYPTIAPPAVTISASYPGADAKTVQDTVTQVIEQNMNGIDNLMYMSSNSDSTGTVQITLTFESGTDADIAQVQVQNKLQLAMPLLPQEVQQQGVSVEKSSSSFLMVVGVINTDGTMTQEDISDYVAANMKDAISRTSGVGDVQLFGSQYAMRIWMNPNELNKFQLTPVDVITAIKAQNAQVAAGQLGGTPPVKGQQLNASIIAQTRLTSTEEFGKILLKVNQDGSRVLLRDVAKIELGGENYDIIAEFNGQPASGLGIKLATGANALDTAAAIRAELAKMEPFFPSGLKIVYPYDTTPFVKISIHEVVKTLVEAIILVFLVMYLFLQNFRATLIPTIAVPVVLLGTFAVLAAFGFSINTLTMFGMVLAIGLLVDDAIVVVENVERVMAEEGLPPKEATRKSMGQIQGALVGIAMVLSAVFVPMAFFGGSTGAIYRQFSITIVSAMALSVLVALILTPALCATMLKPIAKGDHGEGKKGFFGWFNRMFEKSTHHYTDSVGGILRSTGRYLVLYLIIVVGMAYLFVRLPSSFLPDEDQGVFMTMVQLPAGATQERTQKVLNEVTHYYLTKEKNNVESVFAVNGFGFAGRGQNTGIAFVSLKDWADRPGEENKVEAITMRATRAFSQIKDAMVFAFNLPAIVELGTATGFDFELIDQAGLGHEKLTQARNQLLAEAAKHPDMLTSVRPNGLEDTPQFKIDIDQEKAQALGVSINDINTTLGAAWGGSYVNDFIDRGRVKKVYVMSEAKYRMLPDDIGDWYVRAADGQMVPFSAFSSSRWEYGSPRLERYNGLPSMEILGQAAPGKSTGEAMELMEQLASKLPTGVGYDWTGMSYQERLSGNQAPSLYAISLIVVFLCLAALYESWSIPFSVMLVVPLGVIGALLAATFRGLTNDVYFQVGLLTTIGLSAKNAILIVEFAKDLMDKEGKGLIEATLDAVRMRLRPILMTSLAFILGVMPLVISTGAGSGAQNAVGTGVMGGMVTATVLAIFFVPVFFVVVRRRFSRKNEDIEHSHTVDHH

[2] = Toxicity in multidrug-resistant Escherichia coli BW25113 assessed as growth inhibition by two-fold broth dilution method
[3] = Toxicity in multidrug-resistant Escherichia coli BW25113 harboring AcrB deletion mutant assessed as growth inhibition by two-fold broth dilution method
[4] = biological target: T1, Multidrug efflux pump subunit AcrB (Escherichia coli (strain K12)); experiment: Inhibition of AcrB in multidrug-resistant Escherichia coli BW25113 assessed as potentiation of chloramphenicol-induced antibacterial activity by measuring chloramphenicol MIC at 8 ug/ml by checkerboard titration method (reference value: 8 ug/ml); settings: dose 8.0 µg/ml
[5] = biological target: T1, Multidrug efflux pump subunit AcrB (Escherichia coli (strain K12)); experiment: Inhibition of AcrB in multidrug-resistant Escherichia coli BW25113 assessed as potentiation of chloramphenicol-induced antibacterial activity by measuring chloramphenicol MIC at 16 ug/ml by checkerboard titration method (reference value: 8 ug/ml); settings: dose 16.0 µg/ml
[6] = biological target: T1, Multidrug efflux pump subunit AcrB (Escherichia coli (strain K12)); experiment: Inhibition of AcrB in multidrug-resistant Escherichia coli BW25113 assessed as potentiation of chloramphenicol-induced antibacterial activity by measuring chloramphenicol MIC at 64 ug/ml by checkerboard titration method (reference value: 8 ug/ml); settings: dose 64.0 µg/ml
[7] = biological target: T1, Multidrug efflux pump subunit AcrB (Escherichia coli (strain K12)); experiment: Inhibition of AcrB in multidrug-resistant Escherichia coli BW25113 assessed as potentiation of chloramphenicol-induced antibacterial activity by measuring chloramphenicol MIC at 128 ug/ml by checkerboard titration method (reference value: 8 ug/ml); settings: dose 128.0 µg/ml
[8] = biological target: T1, Multidrug efflux pump subunit AcrB (Escherichia coli (strain K12)); experiment: Inhibition of AcrB in multidrug-resistant Escherichia coli BW25113 assessed as potentiation of erythromycin-induced antibacterial activity by measuring erythromycin MIC at 32 ug/ml by checkerboard titration method (reference value: 64 ug/ml); settings: dose 32.0 µg/ml
[9] = biological target: T1, Multidrug efflux pump subunit AcrB (Escherichia coli (strain K12)); experiment: Inhibition of AcrB in multidrug-resistant Escherichia coli BW25113 assessed as potentiation of tetraphenylphosphonium-induced antibacterial activity by measuring tetraphenylphosphonium MIC at 8 ug/ml by checkerboard titration method (reference value: 1024 ug/ml); settings: dose 8.0 µg/ml
[10] = biological target: T1, Multidrug efflux pump subunit AcrB (Escherichia coli (strain K12)); experiment: Inhibition of AcrB in multidrug-resistant Escherichia coli BW25113 assessed as potentiation of tetraphenylphosphonium-induced antibacterial activity by measuring tetraphenylphosphonium MIC at 16 ug/ml by checkerboard titration method (reference value: 1024 ug/ml); settings: dose 16.0 µg/ml
[11] = biological target: T1, Multidrug efflux pump subunit AcrB (Escherichia coli (strain K12)); experiment: Inhibition of AcrB in multidrug-resistant Escherichia coli BW25113 assessed as potentiation of tetraphenylphosphonium-induced antibacterial activity by measuring tetraphenylphosphonium MIC at 32 ug/ml by checkerboard titration method (reference value: 1024 ug/ml); settings: dose 32.0 µg/ml
[12] = biological target: T1, Multidrug efflux pump subunit AcrB (Escherichia coli (strain K12)); experiment: Inhibition of AcrB in multidrug-resistant Escherichia coli BW25113 assessed as potentiation of levofloxacin-induced antibacterial activity by measuring levofloxacin MIC at 8 ug/ml by checkerboard titration method (reference value: 0.06 ug/ml); settings: dose 8.0 µg/ml
[13] = biological target: T1, Multidrug efflux pump subunit AcrB (Escherichia coli (strain K12)); experiment: Inhibition of AcrB in multidrug-resistant Escherichia coli BW25113 assessed as potentiation of levofloxacin-induced antibacterial activity by measuring levofloxacin MIC at 32 ug/ml by checkerboard titration method (reference value: 0.06 ug/ml); settings: dose 32.0 µg/ml
Cell membrane = experiment: Induction of inner membrane permeabilization in wild type Escherichia coli BW25113 assessed as perturbation of proton motive force at 128 ug/ml measured after 10 mins in presence of CCCP and glucose by Di0C2(3) probe based fluorescence assay; settings: escherichia coli bw25113, 10 min, dose 128 µg/ml
Procedure, shortened: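 Cell suspensions were left untreated or exposed to 8-128 µg/mL compound for 10 min. DiOC₂(3) was then added and fluorescence followed to a plateau. Cells were re-energized with 0.5% glucose, and the rise in fluorescence was read as membrane-potential build-up. CCCP was added last to dissipate the potential.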

[14] = biological target: T1, Multidrug efflux pump subunit AcrB (Escherichia coli (strain K12)); settings: Escherichia coli BW25113; dose 16.0 µg/ml
[15] = biological target: T1, Multidrug efflux pump subunit AcrB (Escherichia coli (strain K12)); settings: Escherichia coli BW25113; dose 32.0 µg/ml
[16] = biological target: T1, Multidrug efflux pump subunit AcrB (Escherichia coli (strain K12)); settings: Escherichia coli BW25113; dose 64.0 µg/ml
[17] = biological target: T1, Multidrug efflux pump subunit AcrB (Escherichia coli (strain K12)); settings: Escherichia coli BW25113; dose 128.0 µg/ml

| Structure (SMILES) | MIC [1] [µg/mL] | MIC [2] [µg/mL] | MIC [3] [µg/mL] | MIC [4] [µg/mL] | MIC [5] [µg/mL] | MIC [6] [µg/mL] | MIC [7] [µg/mL] | MIC [8] [µg/mL] | MIC [9] [µg/mL] | MIC [10] [µg/mL] | MIC [11] [µg/mL] | MIC [12] [µg/mL] | MIC [13] [µg/mL] | Activity (Cell membrane) | MIC [14] [µg/mL] | MIC [15] [µg/mL] | MIC [16] [µg/mL] | MIC [17] [µg/mL] |
| --- | --- | --- | --- | --- | --- | --- | --- | --- | --- | --- | --- | --- | --- | --- | --- | --- | --- | --- |
| CC1(C)CCc2c(Cn3cnnn3)cc3c(OCc4ccccc4)cccc3c2O1 | 64 | > 512 | > 128 | 8 | 8 | 4 | 4 | 64 | 1020 | 1020 | 1020 | 0.06 | 0.06 | Not Active | 16 (≈ 40 µM) | 16 (≈ 40 µM) | 16 (≈ 40 µM) | 16 (≈ 40 µM) |
| CNC(=O)c1ccc(COc2cccc3c4c(c(Cn5cnnn5)cc23)CCC(C)(C)O4)cc1 | 64 | > 512 | > 128 | 8 | 8 | 4 | 4 | 64 | 1020 | 1020 | 1020 | 0.06 | 0.06 | Not Active | 16 (≈ 35 µM) | 16 (≈ 35 µM) | 16 (≈ 35 µM) | 16 (≈ 35 µM) |
| CC1(C)CCc2c(-c3nnco3)cc3c(OCc4ccc(C#N)cc4)cccc3c2O1 | 64 | > 512 | > 128 | 8 | 4 | 4 | 2 | 64 | 1020 | 1020 | 1020 | 0.06 | 0.06 | Not Active | 16 (≈ 38.9 µM) | 16 (≈ 38.9 µM) | 16 (≈ 38.9 µM) | 16 (≈ 38.9 µM) |
| COc1cccc(COc2cccc3c4c(c(C(=O)O)cc23)CCC(C)(C)O4)c1 | 64 | > 512 | > 128 | 8 | 8 | 4 | 4 | 32 | 1020 | 1020 | 1020 | 0.06 | 0.06 | Not Active | 16 (≈ 40.8 µM) | 16 (≈ 40.8 µM) | 16 (≈ 40.8 µM) | 16 (≈ 40.8 µM) |
| COc1cccc(COc2cccc3c4c(c(-c5nnco5)cc23)CCC(C)(C)O4)c1 | 64 | > 512 | > 128 | 8 | 8 | 8 | 8 | 64 | 1020 | 1020 | 1020 | 0.06 | 0.06 | Not Active | 16 (≈ 38.4 µM) | 16 (≈ 38.4 µM) | 16 (≈ 38.4 µM) | 16 (≈ 38.4 µM) |
| Cc1ccc(COc2cccc3c4c(c(-c5nnco5)cc23)CCC(C)(C)O4)cc1 | 32 | > 512 | > 128 | 8 | 8 | 8 | 2 | 32 | 512 | 512 | 512 | 0.03 | 0.03 | Not Active | 16 (≈ 40 µM) | 16 (≈ 40 µM) | 16 (≈ 40 µM) | 16 (≈ 40 µM) |
| CC1(C)CCc2c(Cn3cnnn3)cc3c(OCc4ccc([N+](=O)[O-])cc4)cccc3c2O1 | 64 | > 512 | > 128 | 8 | 8 | 8 | 8 | 64 | 1020 | 1020 | 1020 | 0.06 | 0.06 | Not Active | 16 (≈ 35.9 µM) | 16 (≈ 35.9 µM) | 16 (≈ 35.9 µM) | 16 (≈ 35.9 µM) |
